Laboratory results taken from ChEMBL document CHEMBL4411311, “Exploration of novel macrocyclic dipeptide N-benzyl amides as proteasome inhibitors” (Eur J Med Chem, 2019).

Legend:
[1] = biological target: T1, Proteasome Macropain subunit MB1 (Homo sapiens) (UniProt P28074); experiment: Inhibition of human hepatic cell derived 20s constitutive proteasome beta5 chymotrypsin-like activity at 10 uM using Suc-WLA-AMC as substrate preincubated for 15 mins followed by substrate addition and measured after 60 mins by fluorescence assay relative to control
T1 sequence (whole entry): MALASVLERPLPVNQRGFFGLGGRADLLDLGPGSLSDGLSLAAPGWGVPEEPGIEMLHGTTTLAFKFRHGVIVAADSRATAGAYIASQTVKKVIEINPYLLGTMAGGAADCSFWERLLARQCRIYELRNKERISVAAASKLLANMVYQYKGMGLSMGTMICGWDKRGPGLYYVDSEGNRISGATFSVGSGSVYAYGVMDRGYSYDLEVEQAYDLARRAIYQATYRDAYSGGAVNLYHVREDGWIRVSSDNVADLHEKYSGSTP

[2] = Stability in human liver microsomes assessed as parent compound remaining at 1 uM measured after 30 mins by LC-MS/MS analysis; type: ADME, Microsome; conditions: read-out: Stability
Outline: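 Test compound at […] incubated with human liver microsomes (1.0 mg/mL protein) in 0.1 M PBS pH 7.4 with 1 mM NADPH. Microsomes preincubated 5 min at 37 °C; reaction started by compound addition and sampled at 0, 10, 20 and 30 min. Stopped with ice-cold methanol containing internal standard, then centrifuged at 15000g for 10 min. Supernatant analysed by LC-MS; % remaining = analyte/IS peak-area ratio relative to 0 min.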

[3] = test system: RPMI-8226; experiment: Antiproliferative activity against human RPMI8226 cells after 72 hrs by MTS assay; type: functional, cell-based; conditions: RPMI-8226, 72 h
Outline: (§1)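 Cells kept at 37 °C in humidified 5% CO₂. RPMI 8226 and MM.1S were grown in RPMI-1640 with 10% FBS plus penicillin/streptomycin. Seeding per well was 5 × 10³ (RPMI 8226), 3 × 10⁴ (MM.1S) or 8 × 10³ (MV-4-11). Cells were treated with DMSO vehicle or graded concentrations, then given MTS/PMS for 2-4 h at 37 °C. OD read at 490 nm minus 690 nm background. Growth inhibition = (A_control − A_sample)/A_control; IC50 from variable-slope sigmoidal nonlinear fit.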

[4] = test system: MV4-11; experiment: Antiproliferative activity against human MV4-11 cells after 72 hrs by MTS assay; type: functional, cell-based; conditions: MV4-11, 72 h; outline: as §1
[5] = test system: MM1.S; experiment: Antiproliferative activity against human MM1S cells after 72 hrs by MTS assay; type: functional, cell-based; outline: as §1
[6] = biological target: T2, Proteasome Macropain subunit MB1 (Homo sapiens, UniProt P28074); experiment: Inhibition of human hepatic cell derived 20s constitutive proteasome beta5 chymotrypsin-like activity using Suc-WLA-AMC as substrate preincubated for 15 mins followed by substrate addition and measured after 60 mins by fluorescence assay
T2 sequence (P28074 whole entry): T1 sequence (whole entry)

[7] = Inhibition of human peripheral blood derived 20s immunoproteasome beta2 trypsin-like activity using […] as substrate preincubated for 15 mins followed by substrate addition and measured after 60 mins by fluorescence assay
[8] = biological target: T3, Proteasome subunit beta type-8 (Homo sapiens, UniProt P28062); experiment: Inhibition of human peripheral blood derived 20s immunoproteasome beta5 chymotrypsin-like activity using […] as substrate preincubated for 15 mins followed by substrate addition and measured after 60 mins by fluorescence assay
T3 sequence (P28062 whole entry): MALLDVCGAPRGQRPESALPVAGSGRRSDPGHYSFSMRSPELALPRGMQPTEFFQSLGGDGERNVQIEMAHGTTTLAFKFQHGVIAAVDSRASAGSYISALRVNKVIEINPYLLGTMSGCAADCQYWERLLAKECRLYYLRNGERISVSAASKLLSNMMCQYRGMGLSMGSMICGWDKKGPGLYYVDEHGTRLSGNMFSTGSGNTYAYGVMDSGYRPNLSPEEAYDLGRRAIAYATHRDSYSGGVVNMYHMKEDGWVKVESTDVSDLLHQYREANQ

[9] = biological target: T4, Proteasome subunit beta type-9 (Homo sapiens, UniProt P28065); experiment: Inhibition of human peripheral blood derived 20s immunoproteasome beta1 caspase-like activity using Suc-PAL-AMC as substrate preincubated for 15 mins followed by substrate addition and measured after 60 mins by fluorescence assay
T4 sequence (P28065 whole entry): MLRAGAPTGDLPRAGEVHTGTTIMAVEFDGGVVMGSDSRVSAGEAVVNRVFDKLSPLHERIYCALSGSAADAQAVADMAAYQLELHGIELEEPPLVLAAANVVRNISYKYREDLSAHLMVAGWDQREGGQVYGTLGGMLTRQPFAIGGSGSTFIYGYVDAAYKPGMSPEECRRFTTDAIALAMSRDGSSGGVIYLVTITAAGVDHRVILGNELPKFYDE

Structure (SMILES) | inhibition [1] [%] | remaining at 0.5 h, 1 µM [2] [%] | IC50 [3] [nM] | IC50 [4] [nM] | IC50 [5] [nM] | IC50 [6] [nM] | IC50 [7] [nM] | IC50 [8] [nM] | IC50 [9] [nM]
COC[C@@H]1NC(=O)c2ccccc2OCCCCCCOC[C@@H](C(=O)NCc2ccccc2Cl)NC1=O | 34 |  |  |  |  |  |  |  | 
CCCCCCOC[C@H](NC(=O)[C@H](CC(=O)NCC(C)(C)C)NC(=O)c1cnn(C)c1CCC)C(=O)NCc1ccc(C)cc1 |  | < 5 | 97 | 73 | 64 | 9 |  |  | 
Cc1ccc(CNC(=O)[C@H]2NC(=O)[C@H](CC(=O)NCC(C)(C)C)NC(=O)c3nccn3CCCCCCCO[C@H]2C)cc1 |  |  | 27 | 208 | 220 | 50 |  |  | 
Cc1ccc(CNC(=O)[C@@H]2COCCCCCCOc3c(cnn3C)C(=O)N[C@@H](CC(=O)NCC(C)(C)C)C(=O)N2)cc1 |  |  | 58 | 55 | 23 | 30 |  |  | 
Cc1ccc(CNC(=O)[C@@H]2Cc3cn(c4ccccc34)CCCCCn3ccnc3C(=O)N[C@@H](CC(=O)NCC(C)(C)C)C(=O)N2)cc1 |  |  | 59 | 52 | 17 | 26 |  |  | 
Cc1ccc(CNC(=O)[C@@H]2COCCCCCCOc3ccccc3C(=O)N[C@@H](CCc3ccccc3)C(=O)N2)cc1 | 38.4 |  |  |  |  |  |  |  | 
CC(C)C[C@H](NC(=O)[C@H](Cc1ccccc1)NC(=O)c1cnccn1)B(O)O [BORTEZOMIB] |  |  |  |  |  |  | 517 |  | 
CC(C)(C)CNC(=O)C[C@@H]1NC(=O)c2ccccc2OCCCCCCOC[C@@H](C(=O)NCc2ccccc2)NC1=O |  |  |  |  |  | 660 |  |  | 
Cc1ccc(CNC(=O)[C@@H]2COCCCCCCOc3ccccc3C(=O)N[C@@H](CC(=O)NCC(C)(C)C)C(=O)N2)cc1 |  |  | 175 | 76 | 37 | 67 |  |  | 
O=C1N[C@@H](CCc2ccccc2)C(=O)N[C@H](C(=O)NCc2ccccc2Cl)COCCCCCCOc2ccccc21 | 36.7 |  |  |  |  |  |  |  | 
CC(C)C[C@H](NC(=O)[C@H](CCc1ccccc1)NC(=O)CN1CCOCC1)C(=O)N[C@@H](Cc1ccccc1)C(=O)N[C@@H](CC(C)C)C(=O)[C@@]1(C)CO1 [CARFILZOMIB] |  |  | 2 |  | < 1 |  |  |  | 
Cc1ccc(CNC(=O)[C@@H]2COCCCCCCCn3ccnc3C(=O)N[C@@H](CC(=O)NCC(C)(C)C)C(=O)N2)cc1 |  | < 20 | 15 | 12 | 6 | 34 | > 10000 | 19 | > 10000
CC(C)(C)CNC(=O)C[C@@H]1NC(=O)c2ccccc2OCCCCCCOC[C@@H](C(=O)NCc2ccccc2Cl)NC1=O |  |  | 301 | 718 | 343 | 127 |  |  | 
Cc1ccc(CNC(=O)[C@@H]2COCCCCCCCc3c(cnn3C)C(=O)N[C@@H](CC(=O)NCC(C)(C)C)C(=O)N2)cc1 |  | ≥ 66 | 18 | 21 | 15 | 29 | > 10000 | 35 | > 10000
